From PubChem BioAssay AID2247 (Johns Hopkins Ion Channel Center, 2010) come the findings set out here.

Hit rate of the full screen: of about 300,000 compounds, about 1,200 (0.4%) were called active.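 How the source made its calls: active means B-score over 3 SD under the library average, no early fluorescence shift, positive overall ratio signal; inactive means the rest.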 The sample as a whole holds a higher share of actives than the screen did.

In this assay the target is Short transient receptor potential channel 4 (Mus musculus) (UniProt Q9QUQ5). In words: inhibitors of mouse TRPC4 channel, primary screen, Fluo4 calcium, HEK293 TRPC4beta/mu-opioid cells (AID 2247). Conditions: DAMGO-evoked Fluo4 calcium flux, at 10 µM; hits give low values. The essentials: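 Assay system: TRPC4beta/mu-opioid receptor HEK293 cell line; compound dosing: single concentration per test compound; detection: Fluo4 Ca2+ flux fluorescence; evaluation: per-well B score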
Short transient receptor potential channel 4 (Mus musculus), sequence (Q9QUQ5 whole entry, looked up): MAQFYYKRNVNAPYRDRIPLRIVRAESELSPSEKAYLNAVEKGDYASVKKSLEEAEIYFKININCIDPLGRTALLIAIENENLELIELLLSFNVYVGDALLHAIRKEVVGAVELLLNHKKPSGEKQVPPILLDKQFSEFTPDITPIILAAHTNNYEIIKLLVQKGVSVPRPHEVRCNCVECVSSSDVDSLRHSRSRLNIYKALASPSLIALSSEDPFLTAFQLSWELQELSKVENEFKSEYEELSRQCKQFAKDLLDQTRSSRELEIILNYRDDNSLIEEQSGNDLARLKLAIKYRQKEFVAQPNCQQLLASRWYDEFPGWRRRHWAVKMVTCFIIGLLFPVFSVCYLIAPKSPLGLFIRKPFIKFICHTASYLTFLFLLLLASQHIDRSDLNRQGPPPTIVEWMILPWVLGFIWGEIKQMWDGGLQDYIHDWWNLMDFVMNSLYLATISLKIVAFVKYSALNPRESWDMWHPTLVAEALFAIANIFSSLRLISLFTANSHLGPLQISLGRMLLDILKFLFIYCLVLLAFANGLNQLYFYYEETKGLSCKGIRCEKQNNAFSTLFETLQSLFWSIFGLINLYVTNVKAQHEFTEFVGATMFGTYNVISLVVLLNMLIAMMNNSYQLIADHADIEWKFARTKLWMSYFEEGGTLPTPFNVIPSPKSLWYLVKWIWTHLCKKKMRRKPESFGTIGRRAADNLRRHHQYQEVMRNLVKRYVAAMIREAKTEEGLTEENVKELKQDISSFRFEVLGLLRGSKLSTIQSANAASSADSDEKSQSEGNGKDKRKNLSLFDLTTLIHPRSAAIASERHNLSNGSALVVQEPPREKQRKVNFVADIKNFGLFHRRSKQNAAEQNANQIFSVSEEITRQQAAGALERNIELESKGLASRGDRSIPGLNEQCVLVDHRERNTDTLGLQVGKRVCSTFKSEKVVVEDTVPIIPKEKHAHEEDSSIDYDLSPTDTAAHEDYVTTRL
In general terms: A change in cytosolic calcium serves as a functional read-out for many receptors and channels.
As for `Cn1c(SCC(=O)N2CCCc3ccccc32)nc2ccccc2c1=O`, the B-score entry was “inactive”.

On to `COc1ccc(/C=N/Nc2ncnc3sc4c(c23)CCCC4)cc1O`, for which the B-score result is “inactive”.

Regarding `Cc1cc(C(C)(C)C)n2nc(C)c(-c3ccccc3)c2n1`, the B-score result was “inactive”.

Consider `CC1C(=O)N2CCCc3cc(S(=O)(=O)NCc4ccc(F)cc4)cc1c32` (configuration not stated), for which the B-score result was “inactive”.

Turning to `COc1ccccc1CN1CCN(C(c2ccccc2)c2ccccc2)CC1`, the B-score entry was “inactive”.

Take `O=S(=O)(O)Oc1c[nH]c2ccccc12`: the B-score result was “inactive”.

Turning to `CC(C)Sc1ncnc2c1cnn2-c1ccccc1`, the B-score entry was “inactive”.

With `Fc1ccccc1COc1ccccc1CNCc1ccncc1`, the B-score was -7 (active).

For the compound `O=C(Nc1ccc(N2CCCCC2)cc1)c1cc(S(=O)(=O)N2CCOCC2)ccc1F`, the B-score result is “inactive”.

Consider `Cc1ccc(-n2c(C)cc(C(=O)CSc3nnc4ccccn34)c2C)cc1`, for which the B-score result is “inactive”.

As for `Cc1ccc(CN(C(=O)c2sc3ccccc3c2Cl)C2CCS(=O)(=O)C2)cc1` (configuration not stated), the B-score entry was “inactive”.

As for `c1ccc(Nc2n[nH]nc2-c2ccccc2)cc1`, the B-score was -6 (active).

For `COc1ccc(N2C(=O)C3C(C2=O)C(C(=O)c2ccccc2)N2CCCC32)cc1` (configuration not stated), the B-score result is “inactive”.

On to `O=C(CSc1ncnc2c1oc1ccccc12)NC1CCCC1`, for which the B-score result is “inactive”.

Turning to `COc1cc2ccccc2cc1C(=O)N1CCOCC1`, the B-score entry was “inactive”.

`COc1ccnc2c1c(=O)n(Cc1cccc(F)c1)c(=O)n2C`: the B-score result is “inactive”.

With `CC(C)n1c(COc2ccccc2)nc2ccccc21`, the B-score result is “inactive”.

`COc1ccc(N(CC(=O)Nc2cc(OC)cc(OC)c2)S(=O)(=O)c2c(C)n[nH]c2C)cc1`: the B-score entry was “inactive”.

With `COCCn1c(SC(C)C(=O)NC2CC2)nnc1-c1cccc(C)c1` (configuration not stated), the B-score entry was “inactive”.

On to `CSCC[C@H](NC(=O)NCc1cccs1)C(=O)O`, for which the B-score entry is “inactive”.

Turning to `O=[N+]([O-])c1cccc(Nc2c3ccccc3nc3ccccc23)c1`, the B-score was -7 (active).

As for `N#CCCCn1c(O)c(N=NC(=O)C(O)c2ccccc2)c2ccccc21` (configuration not stated), the B-score result was “inactive”.

For `O=C(/C=C/NNC(=O)c1cccc(Br)c1)c1ccccc1`, the B-score result was “inactive”.

For the compound `O=C(O)CCn1cc(/C=C/C(=O)c2ccc(Cl)cc2)c(-c2cccc(Br)c2)n1`, the B-score is -6 (active).

Turning to `O=C(Nc1nnc(C2=COCCO2)o1)c1ccc([N+](=O)[O-])s1`, the B-score result was “inactive”.

Regarding `COC(=O)c1sccc1NC(=O)CCC1CCCC1`, the B-score result is “inactive”.

Take `O=C(c1cccc(C(=O)N2CCN(c3ccc(F)cc3)CC2)c1)N1CCN(c2ccc(F)cc2)CC1`: the B-score is -8 (active).

As to `COc1ccc(NC(=O)CCCC2CCCCC2)c(OC)c1`, the B-score result is “inactive”.

As for `CN(C)CCN(C(=O)C1CCCCC1)c1nc2cc3c(cc2s1)OCO3`, the B-score is -6 (active).

Turning to `Cc1ccc(-c2cc(=O)[nH]c(NCc3ccccc3)n2)cc1`, the B-score result was “inactive”.

Take `CCCn1nc(NS(=O)(=O)c2ccc(F)cc2)c2cc3ccccc3nc21`: the B-score entry is “inactive”.

For `COc1ccc(-n2ncc3c(N4CCc5ccccc54)ncnc32)cc1`, the B-score was -7 (active).

`Cn1c(=O)[nH]c(=O)c2c1nc(NCCCn1ccnc1)n2Cc1cccc(Br)c1`: the B-score entry was “inactive”.

Consider `CCc1ccc2oc(=O)cc(CN3CCCCC3C)c2c1` (configuration not stated), for which the B-score entry is “inactive”.

On to `O=C(c1cc2cc(F)ccc2[nH]1)N1CCN(c2ccc(F)cc2)CC1`, for which the B-score entry is “inactive”.

As to `Oc1ccc(/C=N/Nc2nc(-c3ccccc3F)nc3ccccc23)c(O)c1`, the B-score result is “inactive”.

Consider `N#Cc1c(-c2ccccc2)nc(SCc2ccc([N+](=O)[O-])cc2)[nH]c1=O`, for which the B-score entry is “inactive”.

With `COc1ccc(CCN(C)C(=O)C2CCCN(Cc3ccc(OC)c(OC)c3)C2)cc1OC` (configuration not stated), the B-score entry was “inactive”.

`Cc1cccc(Cn2c(SCCO)nc3c2c(=O)n(C)c(=O)n3C)c1`: the B-score result is “inactive”.

Turning to `CC(C)(C)c1cc2cccnc2n1Cc1ccccc1`, the B-score was -7 (active).

Take `Cc1ccc(S(=O)(=O)N(CC(O)CN2CCCCC2)c2cccc([N+](=O)[O-])c2)cc1` (configuration not stated): the B-score result was “inactive”.

Turning to `Cc1cc(N/N=C/c2ccccc2F)c2ccccc2n1`, the B-score was -8 (active).

As to `Cc1sc(NC(=O)C2C3CCC(O3)C2C(=O)O)c(C(=O)OC(C)C)c1-c1ccc(Cl)cc1` (configuration not stated), the B-score result was “inactive”.

Consider `Cc1onc(-c2c(Cl)cccc2Cl)c1C(=O)NNC(=O)c1c(-c2c(Cl)cccc2Cl)noc1C`, for which the B-score entry is “inactive”.

Take `CC1CCCN(CCOCCOc2ccccc2-c2ccccc2)C1` (configuration not stated): the B-score was -7 (active).

As for `Cc1ccccc1N(C(=O)Cc1cccs1)C(C(=O)NC1CCCCC1)c1cn(C)nc1C` (configuration not stated), the B-score entry is “inactive”.

For `Cc1ccc(CNC(=O)C(=O)c2cn(CC(=O)N3CCCC3)c3ccccc23)cc1`, the B-score result is “inactive”.

On to `COc1ccc(CN2CCCC(C(=O)c3ccc(Cl)cc3)C2)cc1Cn1cncn1` (configuration not stated), for which the B-score was -7 (active).

On to `COc1ccc2[nH]c(=O)c(CN(Cc3cccnc3)S(=O)(=O)c3ccccc3F)cc2c1`, for which the B-score entry is “inactive”.

Consider `CCOC(=O)N1CCN(S(=O)(=O)N2CCCC(C(=O)NCCCN3CCC(C)CC3)C2)CC1` (configuration not stated), for which the B-score result was “inactive”.

For the compound `COc1cc(-c2nnc(NC(=O)C3=COCCO3)o2)cc(OC)c1OC`, the B-score result is “inactive”.

As for `Nc1cc(N)nc(SCc2cccc(F)c2)n1`, the B-score result was “inactive”.

Take `NS(=O)(=O)c1ccc(NC(=S)Nc2ccc(Br)c(Cl)c2)cc1`: the B-score result was “inactive”.

For the compound `CC(C)Cc1nc(N2CCOCC2)c(C#N)c2c1CCC2`, the B-score was -6 (active).

Consider `COc1ccc(Cc2nc3ccc(C(=O)NCC4CCOCC4)cc3o2)cc1OC`, for which the B-score entry was “inactive”.

In the case of `CC(C)c1ccc(S(=O)(=O)N2CCN(C(=O)CN3C(=O)NC(C)(c4ccccc4)C3=O)CC2)cc1` (configuration not stated), the B-score entry was “inactive”.

As for `Cc1[nH]n(C)c(=O)c1C(=O)c1c(-c2c(Cl)cccc2Cl)noc1C`, the B-score was -6 (active).

For the compound `N#C/C(=C/c1ccc(Cl)cc1)NC(=O)c1ccccc1`, the B-score entry was “inactive”.

Turning to `CC1CN(CCCOc2ccccc2-c2ccccc2)CC(C)O1` (configuration not stated), the B-score result was “inactive”.

With `Cc1cccc2cc(CN(Cc3nnnn3Cc3ccccc3)C3CCCC3)c(=O)[nH]c12`, the B-score was -7 (active).

Take `CC1(C)S[C@@H]2[C@H](NC(=O)COc3ccccc3)C(=O)N2C1C(=O)OCc1ccccc1` (some centres not stated): the B-score result is “inactive”.

For `Cc1ccc(-c2nn(-c3cccc(F)c3)cc2CNCCc2ccncc2)o1`, the B-score result was “inactive”.

Take `Cc1cc(NC(=O)CN2C(=O)NC(C)(CCc3ccccc3)C2=O)no1` (configuration not stated): the B-score result is “inactive”.

With `COc1cc(C(F)(F)F)nc2c(Br)c(C(C)(C)C)nn12`, the B-score was -6 (active).

With `CCOc1ccc(C(=O)Nc2ccc(CN3CCOCC3)cc2)cc1Cl`, the B-score result was “inactive”.

For the compound `NC(=O)c1cc2ccccc2o/c1=N/NC(=O)c1cccc(F)c1`, the B-score result is “inactive”.

On to `O=C(COC(=O)/C=C/c1cccc(Cl)c1)NCCc1ccccc1`, for which the B-score result is “inactive”.

`COc1cc(CNC2CCCCC2)c(Br)cc1OC1CCCC1`: the B-score result is “inactive”.

In the case of `COc1ccc(-n2ncc3c(SCC(=O)NNC(C)=O)ncnc32)cc1`, the B-score entry is “inactive”.

Turning to `CC(c1ccccn1)N(C)C(=O)c1ccc2nc(Cc3cccc(Cl)c3)oc2c1` (configuration not stated), the B-score result was “inactive”.

As for `CCC(O)C1CCN(Cc2cn(-c3ccc(OC)cc3)nc2-c2cccc(F)c2)CC1` (configuration not stated), the B-score was -8 (active).

For `COc1ccccc1CC(=O)Nc1ccc(F)cc1F`, the B-score entry is “inactive”.

Regarding `O=C(O)c1ccccc1C(=O)NC1=NN(c2ccccc2)CC1`, the B-score entry was “inactive”.

For `COc1ccc(-n2cc(CNC3CCOCC3)c(-c3cccc(F)c3)n2)cc1`, the B-score result was “inactive”.

As for `COc1cc(CN2CCC(C(N)=O)CC2)ccc1OCc1ccccc1`, the B-score entry was “inactive”.

On to `Cc1ccnc(N2CCN(C(=O)CSc3nc4ccccc4nc3N3CCCCC3)CC2)c1`, for which the B-score result is “inactive”.

As to `Cc1c(Cl)c([N+](=O)[O-])nn1CC(=O)NCCCN1CCOCC1`, the B-score entry was “inactive”.

Take `CC(=O)Oc1ccc(NC(=O)CCC2CCCCC2)c(C(=O)O)c1`: the B-score is -6 (active).

For `CN1OC(COC(=O)c2ccc(Cl)cc2)CC1c1ccccc1` (configuration not stated), the B-score result was “inactive”.

For the compound `N#Cc1c(-c2ccccc2)nc(SCc2cccc(C(F)(F)F)c2)[nH]c1=O`, the B-score result was “inactive”.

Consider `COn1c(-c2ccc(Cl)cc2Cl)nc2ncccc21`, for which the B-score result was “inactive”.

Turning to `COc1ccc(C(=O)C2CCCN(Cc3ccc4nonc4c3)C2)c(C)c1` (configuration not stated), the B-score result was “inactive”.

`Cc1ccc(CSc2nc(-c3ccccc3)c(C#N)c(=O)[nH]2)cc1`: the B-score was -6 (active).

For the compound `O=C(NNC(=S)NCc1ccccc1)c1ccc(OC(F)F)cc1`, the B-score entry is “inactive”.

`Cc1ccc(Nc2ccc(C(N)=O)cc2[N+](=O)[O-])cc1`: the B-score result was “inactive”.

Consider `Cc1ccc(S(=O)(=O)N2CCC(C)CC2)cc1C(=O)NCc1ccccn1`, for which the B-score result is “inactive”.

For the compound `CSc1ccc(/C=N\NC(=O)CC(=O)NC(C)C)cc1`, the B-score is -8 (active).

Turning to `O=S(=O)(/C=C/c1ccccc1)N1CCNCC1`, the B-score result is “inactive”.

For the compound `CCCCn1c(N)c(N(CCOC)C(=O)c2cccc(S(=O)(=O)N3CCCCC3)c2)c(=O)[nH]c1=O`, the B-score entry is “inactive”.

For `Clc1ccc(COn2c(-c3ccc(Cl)cc3Cl)nc3ncccc32)cc1`, the B-score is -9 (active).

As to `O=[N+]([O-])c1ccccc1Nc1ccc(O)cc1`, the B-score is -6 (active).

Consider `C=C(C)COc1ccc(-c2n[nH]c(C)c2-c2ccccc2OC)c(O)c1`, for which the B-score entry was “inactive”.

`CC(C)(O)C#Cc1ccc(CN2CCC(CO)(CCc3ccccc3)CC2)cc1`: the B-score entry was “inactive”.

For the compound `O=[N+]([O-])c1ccccc1S(=O)(=O)Nc1cccc2cccnc12`, the B-score result is “inactive”.

Take `CCN(CC)S(=O)(=O)c1ccc(Cl)c(C(=O)NCCN2CCOCC2)c1`: the B-score entry is “inactive”.

Regarding `COc1ccc(C(=O)NC2CC(C)(C)Cc3c2cnn3-c2ccccc2)c(OC)c1` (configuration not stated), the B-score result was “inactive”.

`N#Cc1c(NC(=O)C2CCCO2)sc2c1CCCCC2` (configuration not stated): the B-score entry is “inactive”.

`COc1cccc(CNc2nc(C(F)(F)F)nc3ccccc23)c1`: the B-score result is “inactive”.

Consider `Cc1noc(C)c1COc1ccccc1C(=O)N(C)CC(=O)Nc1cccc(F)c1`, for which the B-score entry is “inactive”.

For the compound `O=C(COC(=O)c1ccc([N+](=O)[O-])cc1Cl)NC(=O)c1ccccc1`, the B-score entry was “inactive”.

Take `CCOC(=O)c1cc(C)nc(S(C)(=O)=O)c1C#N`: the B-score result is “inactive”.

`Cc1ccc2nc(C)cc(N/N=C/c3ccc(F)cc3)c2c1`: the B-score entry was “inactive”.

Take `COc1ccc(C(=O)N/N=c2\oc3ccccc3cc2C(N)=O)cc1`: the B-score result was “inactive”.

As to `CCCCCn1c(=O)[nH]c2cc(C(=O)NCCCN3CCCCC3C)ccc2c1=O` (configuration not stated), the B-score result was “inactive”.

In the case of `CC1CCN(CCCn2c(SCC(=O)NC3CCCC3)nc3ccccc3c2=O)CC1`, the B-score entry was “inactive”.

With `CN(C)c1ccc(NC(=O)CN2C3CCCC2CC(NC(=O)c2ccccc2)C3)cc1` (configuration not stated), the B-score was -9 (active).

As for `O/N=C(\C[n+]1ccccc1)c1ccc(Br)cc1`, the B-score entry is “inactive”.
